Autophagy HCS – autophagy modulation, high-content screen; MEF GFP-LC3 puncta imaging; test concentration mostly 10 µM; calls only at 10 µM (by protocol); 190,000 compounds, 0.98% hits; AID 463193;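 active = percentage of spot-positive cells more than 3 SD above its plate mean, without a fluorescence outlier flag or 80% toxicity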
Dynein transport – blocks dynein driven cargo transport along microtubules | 3617.4 mouse cells, GR-EGFP nuclear translocation imaging; test concentration mostly 20 µM; stimulated with dexamethasone, 1 µM; active compounds read low | z-score, hits read low | 220,000 compounds, 0.47% hits;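 active = plate z-score of nuclear minus cytoplasmic receptor signal below a set negative limit, without overly bright fluorescence or cell loss, cut at about -3.5 in these data, passing the limit was not always enough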;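 also: z-score of nuclear minus cytoplasmic ring GR-EGFP intensity difference per well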
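Medium: Induction medium lacking tetracycline, stripped serum | Probe or stimulus: 1.0 µM final dexamethasone stimulus | Schedule: 48 h induction, then 1 h compound, then 30 min agonist, 37 °C | Signal: Automated 10x imaging of fixed Hoechst-stained cells | Evaluation: Per-cell GR-EGFP intensity, nucleus versus surrounding cytoplasmic ring, well-averaged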
bCat KO growth – beta-catenin-lacking colon tumor cell growth suppression; HCT116 beta-catenin knockout viability, CellTiter-Glo, 60 h; active compounds read low; viability, % at 10 µM; AID 818; 140,000 compounds, 1.5% hits;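 active = viability at or under a set limit, the compound median less 4 SD, cut at about 6% in these data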
HCT116 PTEN-null – growth suppressors of cells with PTEN tumor suppressor deletion | 140,000 compounds, 1.2% hits | viability, % at 10 µM | HCT116 PTEN-null viability, CellTiter-Glo, 60 h; active compounds read low | AID 827;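 active = viability at or below a set limit, 4 SD under the median of all tested compounds, cut at about 3.7% in these data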;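 also: PTEN knockout HCT116 line with beta catenin targeted HCT116 as companion control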
Lmaj promast – reduces viability of Leishmania major promastigotes | resazurin fluorescence viability | inhibition, % at 10 µM | 200,000 compounds, 9% hits; in the data active = inhibition above about 50%;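 also: promastigotes grown with compound for 44 hours at 28 °C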
Large screens that a line does not name were inactive. Most compounds without a hit are left out; they make up all but 9.2% or so of the library.

CCCCCCCNC(=O)c1ccc(N2CCC3(CC2)OCCO3)c([N+](=O)[O-])c1	Lmaj promast 94
CC(/C=C/c1ccccc1)=N\Nc1nc(-c2ccccc2)cs1	Lmaj promast 69
O=C(CSc1nnnn1-c1ccccc1)N1N=CCC1c1ccccc1 (stereo not drawn)	none
O=C1c2ccccc2C(=O)N1CC(=O)N1c2ccccc2Sc2ccc(C(F)(F)F)cc21	none
COc1ccc(-c2cnnc(N/N=C/c3c(C)nn(-c4ccccc4)c3Cl)n2)cc1	bCat KO growth 4.7, HCT116 PTEN-null 2.9
O=S(=O)(c1ccccc1C(F)(F)F)N1CCN(S(=O)(=O)c2ccccc2C(F)(F)F)CC1	none
Cn1c(=O)[nH]c(NC2CCCCC2)c(N=O)c1=O	none
CN(C)S(=O)(=O)c1ccc(C(=O)Nc2nnc(SCc3ccccc3)s2)cc1	none
O=C(OCc1ccccc1Cl)c1ccc(-n2cnnc2)cc1	none
O=C(Cn1cnc2ccccc2c1=O)Nc1ccccc1N1CCOCC1	none (no result: bCat KO growth, HCT116 PTEN-null)
Cc1ccc2oc(-c3cccc(NC(=S)NC(=O)/C=C/c4ccco4)c3)nc2c1	Lmaj promast 100.3
Cc1ccc(C(=O)N[C@H](C(=O)OCc2cc(=O)oc3cc(C)ccc23)C(C)C)cc1	none
CC1CCCCN1S(=O)(=O)c1ccc(S(=O)(=O)N(Cc2ccccc2)Cc2ccco2)cc1 (stereo not drawn)	Lmaj promast 68.6
Cc1cnn(-c2cc(N/N=C/c3ccccc3F)ncn2)c1	HCT116 PTEN-null 2.6
O=S(=O)(/C=C/c1ccccc1)N1CCN(c2nc(-c3cccnc3)nc3ccccc23)CC1	Lmaj promast 52.5 (no result: bCat KO growth, HCT116 PTEN-null)
Cc1ccnc2c(N3C(=O)C4C5c6ccccc6C(c6ccccc65)C4C3=O)cccc12 (stereo not drawn)	Lmaj promast 58
Cc1nn(-c2ccccc2)c2sc(C(=O)N(CC(=O)NC(C)(C)C)Cc3ccco3)cc12	Lmaj promast 60
COc1ccc(C(=O)N2CCN(C(C)=O)CC2)cc1S(=O)(=O)N1CCOCC1	none (no result: bCat KO growth, HCT116 PTEN-null)
COc1ccc(CNC(=O)c2ccc(N3CCOCC3)c([N+](=O)[O-])c2)cc1	none (no result: bCat KO growth, HCT116 PTEN-null)
CN(C)S(=O)(=O)c1ccc(C(=O)Nc2nnc(SCc3cccc(F)c3)s2)cc1	Lmaj promast 52.3
O=C(NCCO)c1ccc2nc(-c3ccco3)c(-c3ccco3)nc2c1	none
CCOC(=O)c1cnc2ncnn2c1N	none (no result: bCat KO growth, HCT116 PTEN-null)
C=CCn1c(SCC#N)nc2c(c1=O)C(C)(C)Cc1ccccc1-2	Lmaj promast 96.4
O=C(Cn1ccc(C(F)(F)F)n1)N/N=C/c1ccc(N2CCOCC2)cc1	none (no result: bCat KO growth, HCT116 PTEN-null)
CC(=O)c1cccc(NC(=S)NC(=O)c2cccc(C)c2)c1	Lmaj promast 51.1
CCOC(=O)C1(CC2CCCCO2)CCN(Cc2cn[nH]c2-c2cccc(F)c2)CC1 (stereo not drawn)	none (no result: bCat KO growth, HCT116 PTEN-null)
CCOC(=O)Cc1csc(NC(=O)NC2(C(F)(F)F)Oc3ccc(Cl)cc3O2)n1 (stereo not drawn)	Lmaj promast 52.9
CC(C(=O)NC1CCCC1)N1CCN(Cc2ccccc2)CC1 (stereo not drawn)	Lmaj promast 73 (no result: bCat KO growth, HCT116 PTEN-null)
COc1ccc(C2C(C#N)=C(N)N(c3ccccc3)C3=C2C(=O)CCC3)cc1Cn1cc([N+](=O)[O-])cn1 (stereo not drawn)	Lmaj promast 99
CCCOc1ccc(OCCNC2CCCC2)cc1	Lmaj promast 94
CCCn1c(C2CC(=O)N(c3ccc(C)cc3)C2)nc2ccccc21 (stereo not drawn)	none
O=C(CNC(=O)C1COc2ccccc2O1)N/N=C/c1ccc(O)cc1O (stereo not drawn)	Lmaj promast 98
CN(C)C1=NC(=O)/C(=C\c2ccccc2)S1	Autophagy HCS active (no result: bCat KO growth, HCT116 PTEN-null)
OCc1ncc(-c2ccccc2)s1	none (no result: Autophagy HCS, bCat KO growth, HCT116 PTEN-null, Lmaj promast)
COC(=O)c1ccc(NC(=O)NC2CCCCC2)cc1	Lmaj promast 52.2
CCC(C)(C)n1nnnc1C(c1cccnc1)N1CCN(c2cccc(C(F)(F)F)c2)CC1 (stereo not drawn)	Lmaj promast 94.7
Cc1ccc(-c2cc(N)n(Cc3ccc(Cl)cc3)n2)cc1	Lmaj promast 86.6
Cc1ccc2[nH]c3c(N4CCc5ccccc5C4)ncnc3c2c1	Lmaj promast 68
O=C(CCNc1cccc(Cl)c1)c1ccco1	Lmaj promast 83
O=C1CC(SC(=Nc2ccccc2)Nc2ccccc2)C(=O)N1c1ccc(Cl)cc1 (stereo not drawn)	none
O=C1C(=O)N(CC2CCCO2)C(c2ccco2)/C1=C(/O)c1ccc(F)cc1 (stereo not drawn)	none (no result: bCat KO growth, HCT116 PTEN-null)
CCOC(=O)c1ccccc1NC(=O)c1c(O)c2ccccc2n(CC)c1=O	none

Source: PubChem (several laboratories)
